{"source": "paper PMC7194280", "about": "(Leukemia, 2018)", "key": {"MM.1S cells": {"tested_on": "MM.1S cells", "assay_type": "in vivo"}, "normal cells": {"tested_on": "normal cells", "assay": "PI sensitization in normal cells", "assay_type": "cell-based", "settings": "PBMCs, WBCs, MRC-5, Wi-38, HFF, MEF; Btz and Crflz", "summary_of_the_method": "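Normal human PBMCs, lymphocytes, lung (MRC-5, Wi-38) and foreskin (HFF) fibroblasts, and mouse MEF fibroblasts were seeded at 3×10^4 cells/well. Cells received 8-dose Btz or Crflz curves with or without 5 µM test compound. Viability was measured by CellTiter-Glo luminescence. Fold change = PI EC50 without / EC50 with test compound; >1 denotes sensitization, <1 protection.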"}, "PDIA1": {"target": "PDIA1 (Homo sapiens, UniProt P07237)", "sequence (P07237 18-508)": "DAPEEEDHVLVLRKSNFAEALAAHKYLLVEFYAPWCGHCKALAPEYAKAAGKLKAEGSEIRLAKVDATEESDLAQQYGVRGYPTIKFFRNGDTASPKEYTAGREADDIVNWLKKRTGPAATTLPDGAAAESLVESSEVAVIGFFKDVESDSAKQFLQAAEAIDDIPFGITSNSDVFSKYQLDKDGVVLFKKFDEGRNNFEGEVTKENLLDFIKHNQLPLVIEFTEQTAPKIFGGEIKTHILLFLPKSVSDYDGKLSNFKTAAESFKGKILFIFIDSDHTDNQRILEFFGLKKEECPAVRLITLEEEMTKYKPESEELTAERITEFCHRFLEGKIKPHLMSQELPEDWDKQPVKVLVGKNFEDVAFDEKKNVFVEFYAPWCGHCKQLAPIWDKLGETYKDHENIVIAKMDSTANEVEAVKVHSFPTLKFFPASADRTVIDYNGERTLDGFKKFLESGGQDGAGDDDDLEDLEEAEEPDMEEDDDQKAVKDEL", "assay": "Insulin reduction assay", "assay_type": "biochemical", "summary_of_the_method": "(§1)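 The assay measured reductase activity of recombinant PDI family isoforms through insulin reduction, followed as insulin aggregation (turbidity) kinetic traces. A dose range of test compound was applied. IC50 values were extrapolated from 10-dose inhibition curves.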"}, "RPMI-8226 cells": {"tested_on": "RPMI-8226 cells", "assay": "Effect on dexamethasone activity in dexamethasone resistant cells", "assay_type": "cell-based", "settings": "dexamethasone resistant RPMI-8226 cells"}, "20S proteasome": {"tested_on": "20S proteasome", "assay": "Chymotrypsin-like activity of the 20S proteasome", "assay_type": "biochemical"}, "[1]": {"assay": "Stability against oxidative metabolism by human liver microsomes", "assay_type": "in vitro ADME"}, "MM.1S BzR cells [2]": {"tested_on": "MM.1S BzR cells", "assay": "NSG mouse xenotransplant model with MM.1S BzR cells", "assay_type": "in vivo", "summary_of_the_method": "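Mice implanted i.v. with PI-resistant MM.1S BzR cells; test compound at 50 mg/kg i.p. daily versus vehicle, from day 21 post-implant. Read-out: Kaplan–Meier survival. In a parallel cohort, mice were sacrificed on day 49 and % CD138+ cells in bone marrow biopsies was quantified (vehicle N=8, treated N=7), compared by t-test.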"}, "MM cells [3]": {"tested_on": "MM cells", "assay": "Single-agent anti-MM cell viability", "assay_type": "cell-based, human", "settings": "read-out: EC50, single-agent anti-MM activity; 24 h of exposure", "summary_of_the_method": "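Myeloma cells were seeded at 3×10^4 cells/well and exposed to test compound alone. Viability was read by CellTiter-Glo luminescence (470 nm, 1-s integration), and EC50 was derived from dose–response curves.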"}, "MM.1S BzR cells [4]": {"tested_on": "MM.1S BzR cells", "assay": "Btz re-sensitization of PI-resistant MM cells", "assay_type": "cell-based", "settings": "screening hit, low micromolar E61"}, "MM.1S BzR cells [5]": {"tested_on": "MM.1S BzR cells", "assay": "Effect on lenalidomide or doxorubicin cytotoxicity", "assay_type": "cell-based"}, "PDIA6": {"tested_on": "PDIA6", "assay": "Insulin reduction assay", "assay_type": "biochemical", "summary_of_the_method": "as §1"}, "Vk*MYC transgenic mice": {"tested_on": "Vk*MYC transgenic mice", "assay": "Vk*MYC transgenic mouse model of MM", "assay_type": "in vivo", "settings": "2 mg/kg i.p. days 1, 3, 5 of each week for 2 weeks; three mice; P=0.0135"}, "[6]": {"assay": "Pharmacokinetics in CD-1 mice", "assay_type": "in vivo, mouse", "summary_of_the_method": "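CD-1 mice received a single dose of test compound, either i.v. at 2 mg/kg or p.o. at 5 mg/kg. Plasma drug concentrations were followed over 24 h by an optimized LC-MS method. Oral bioavailability and terminal half-life were derived from these plasma profiles.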"}, "[7]": {"assay": "Stability in serum, simulated gastric and intestinal fluids", "assay_type": "in vitro ADME"}, "PDIA3": {"tested_on": "PDIA3", "assay": "Insulin reduction assay", "assay_type": "biochemical", "summary_of_the_method": "as §1"}, "TXNDC5": {"tested_on": "TXNDC5", "assay": "Insulin reduction assay", "assay_type": "biochemical", "summary_of_the_method": "as §1"}, "[8]": {"settings": "mouse, in vivo"}, "MM cells [9]": {"tested_on": "MM cells", "assay": "PI sensitization of MM cell lines", "assay_type": "cell-based, human"}, "PDIA4": {"tested_on": "PDIA4", "assay": "Insulin reduction assay", "assay_type": "biochemical", "summary_of_the_method": "as §1"}, "[10]": {"settings": "E64FC26 2 mg/kg i.p. 3 days/week, N=9"}}, "note": "Like-named read-outs stand apart in the source and are kept apart here."}
{"compound": "CC(C)C[C@H](NC(=O)[C@H](Cc1ccccc1)NC(=O)c1cnccn1)B(O)O", "note": "[Btz, bortezomib, reference compound]", "values": [{"measurement": "increase in median survival over vehicle", "setting": "MM.1S cells; Btz 0.25 mg/kg i.p. 2 days/week, E64FC26 2 mg/kg i.p. 3 days/week, N=8", "result": 6, "unit": "days"}]}
{"compound": "CCCCCCCCOC(=O)/C=C/c1ccc(O)c(O)c1", "note": "[E61, n-octyl caffeate]", "values": [{"measurement": "enhancement of the cytotoxic effects of PIs in normal cells", "setting": "normal cells", "result": "failed to enhance"}, {"measurement": "IC50 in vitro (PDI assay, qualitative)", "setting": "PDIA1", "result": "high micromolar"}, {"measurement": "effect on dexamethasone activity", "setting": "RPMI-8226 cells", "result": "no effect"}, {"measurement": "inhibition of chymotrypsin-like activity of the 20S proteasome", "setting": "20S proteasome", "result": "did not inhibit"}, {"measurement": "calculated intrinsic clearance in human liver microsomes", "setting": "[1]", "result": "97.6 ± 6.0", "unit": "µL/min/mg"}, {"measurement": "number of CD138+ MM cells in bone marrow", "setting": "MM.1S BzR cells [2]; 50 mg/kg i.p. daily, sacrificed on day 49, P=0.007", "result": "significant reduction"}, {"measurement": "treated mice that never reached the survival endpoint", "setting": "MM.1S BzR cells [2]; 50 mg/kg/day i.p.", "result": "4 of the 11"}, {"measurement": "median survival", "setting": "MM.1S BzR cells [2]; 50 mg/kg/day i.p., continuous dosing, vehicle 51 days", "result": 62, "unit": "days"}, {"measurement": "prolongation of median survival", "setting": "MM.1S BzR cells [2]; 50 mg/kg/day i.p., continuous dosing, vs vehicle, N=11", "result": 11, "unit": "days"}, {"measurement": "tolerability (overt signs of distress, body weight)", "setting": "MM.1S BzR cells [2]; continuous dosing for 40+ days, 50 mg/kg/day i.p.", "result": "well tolerated"}, {"measurement": "EC50", "setting": "MM cells [3]", "result": 18300, "unit": "nM"}, {"measurement": "enhancement of Btz cytotoxicity", "setting": "MM.1S BzR cells [4]", "result": "> 6", "unit": "fold"}, {"measurement": "effect on lenalidomide or doxorubicin cytotoxicity", "setting": "MM.1S BzR cells [5]", "result": "did not affect"}]}
{"compound": "CCCCCCCC/C=C1\\C=C(C(F)(F)F)c2cc(O)c(O)cc21", "note": "[E64FC26]", "values": [{"measurement": "inhibition of PDIA6 (qualitative)", "setting": "PDIA6", "result": "inhibited"}, {"measurement": "average decrease in serum M-protein", "setting": "Vk*MYC transgenic mice", "result": "33 ± 7.9", "unit": "%"}, {"measurement": "increase in median survival over vehicle", "setting": "MM.1S cells; [10]", "result": 2, "unit": "weeks"}, {"measurement": "increase in median survival over vehicle (percent)", "setting": "MM.1S cells; [10]", "result": 40, "unit": "%"}, {"measurement": "mice alive on day 36", "setting": "MM.1S cells; E64FC26 2 mg/kg i.p. 3 days/week, vehicle 0% (0/9)", "result": 100, "unit": "%"}, {"measurement": "overt toxicity or body weight fluctuations", "setting": "MM.1S cells; mouse, in vivo", "result": "No overt toxicity or body weight fluctuations"}, {"measurement": "potency relative to E61 as inhibitor of PDI activity in vitro", "setting": "PDIA1", "result": "> 50", "unit": "times"}, {"measurement": "IC50", "setting": "PDIA1; read-out: IC50 against PDIA1, insulin reduction assay", "result": "1900 ± 100", "unit": "nM"}, {"measurement": "oral bioavailabilty", "setting": "[6]; p.o. 5 mg/kg, i.v. 2 mg/kg", "result": 34, "unit": "%"}, {"measurement": "Cmax", "setting": "[6]; read-out: maximum concentration (Cmax), single oral dose of 5 mg/kg, plasma", "result": "~400", "unit": "nM"}, {"measurement": "terminal half-life", "setting": "[6]; single oral dose of 5 mg/kg", "result": 9.5, "unit": "h"}, {"measurement": "stability in serum, simulated gastric and intestinal fluids, and human liver microsomes compared to E61", "setting": "[7]", "result": "increased stability"}, {"measurement": "inhibition of PDIA3 (qualitative)", "setting": "PDIA3", "result": "inhibited"}, {"measurement": "calculated intrinsic clearance in human liver microsomes", "setting": "[1]", "result": "6.22 ± 0.98", "unit": "µL/min/mg"}, {"measurement": "EC50", "setting": "MM cells [3]", "result": 590, "unit": "nM"}, {"measurement": "inhibition of TXNDC5 (qualitative)", "setting": "TXNDC5", "result": "inhibited"}, {"measurement": "blood serum chemistry markers (toxicology)", "setting": "[8]", "result": "mild thrombocytopenia and neutropenia"}, {"measurement": "potency relative to E61 in cellular models of PI sensitization", "setting": "MM cells [9]", "result": "> 10", "unit": "times"}, {"measurement": "concentrations highly synergistic with PIs", "setting": "MM cells [9]; MM.1S BzR and U266 BzR cells, Btz", "result": "≥ 200", "unit": "nM"}, {"measurement": "average increase in PI sensitivity", "setting": "MM cells [9]; cells treated with empirically determined EC10–20 of the PDI inhibitor", "result": "6–7 fold"}, {"measurement": "inhibition of PDIA4 (qualitative)", "setting": "PDIA4", "result": "inhibited"}]}
{"compound": "O=C(O)/C=C/c1ccc(O)c(O)c1", "note": "[caffeic acid, reference compound]", "values": [{"measurement": "PDI reductase activity in vitro (qualitative)", "setting": "PDIA1", "result": "no activity"}, {"measurement": "enhancement of the sensitivity of MM cells to PIs (qualitative)", "setting": "MM cells [9]", "result": "failed to enhance"}]}
{"compound": "PACMA 31 [reference compound]", "values": [{"measurement": "inhibition of PDIA6 (qualitative)", "setting": "PDIA6", "result": "inhibited"}, {"measurement": "inhibition of PDIA3 (qualitative)", "setting": "PDIA3", "result": "failed to inhibit"}, {"measurement": "inhibition of TXNDC5 (qualitative)", "setting": "TXNDC5", "result": "inhibited"}, {"measurement": "inhibition of PDIA4 (qualitative)", "setting": "PDIA4", "result": "inhibited"}]}
